The target in experiment [1] is T1, RNA-binding protein EWS (Homo sapiens) (UniProt Q01844).
T1 sequence (whole entry): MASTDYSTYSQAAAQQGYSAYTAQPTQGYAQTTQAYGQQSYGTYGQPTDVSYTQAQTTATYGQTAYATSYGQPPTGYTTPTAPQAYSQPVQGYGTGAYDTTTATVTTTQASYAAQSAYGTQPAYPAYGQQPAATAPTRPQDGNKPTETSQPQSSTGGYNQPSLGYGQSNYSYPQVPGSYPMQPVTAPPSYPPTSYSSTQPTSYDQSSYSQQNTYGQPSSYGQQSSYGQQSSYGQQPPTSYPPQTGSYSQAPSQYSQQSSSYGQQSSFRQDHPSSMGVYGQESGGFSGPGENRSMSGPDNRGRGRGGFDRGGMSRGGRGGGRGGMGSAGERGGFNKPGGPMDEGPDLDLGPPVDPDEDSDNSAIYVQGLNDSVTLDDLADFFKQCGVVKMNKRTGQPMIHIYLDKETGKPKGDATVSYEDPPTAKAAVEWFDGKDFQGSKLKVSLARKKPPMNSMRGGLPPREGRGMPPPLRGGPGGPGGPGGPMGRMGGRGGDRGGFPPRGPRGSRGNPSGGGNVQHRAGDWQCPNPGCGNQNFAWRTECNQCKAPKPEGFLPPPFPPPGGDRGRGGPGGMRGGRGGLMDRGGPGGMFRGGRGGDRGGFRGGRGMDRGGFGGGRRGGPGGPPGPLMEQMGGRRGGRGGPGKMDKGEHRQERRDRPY
As to the kind of experiment: Binding affinity to RNA-binding protein EWS isoform 6 in human A549 cells at 0.15 mM after 4 hrs by HPLC-MS based pull down assay relative to control. The class given is cell-based. The essentials:
(§1)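 A549 lysate in NETN buffer (pH 8.0, 0.5% NP-40) incubated with biotinylated probe (0.15 mM final) 4 h at 4 °C, with biotin or control probe as comparators. Streptavidin Dynabeads 1 h at 4 °C, six NETN washes, proteins eluted by boiling in SDS buffer. After trypsin digestion, identification by LC-MS/MS on Q Exactive HF.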

Experiment [2] addresses Tubulin beta-3 chain (Homo sapiens) (UniProt Q13509). As to the kind of experiment: Binding affinity to tubulin beta-3 in human A549 cells at 0.15 mM after 4 hrs by HPLC-MS based pull down assay relative to control. The class given is cell-based. The essentials: as §1
Experiment [3] deals with T2, ATP-dependent RNA helicase DDX1 (Homo sapiens) (UniProt Q92499).
T2 sequence (whole entry): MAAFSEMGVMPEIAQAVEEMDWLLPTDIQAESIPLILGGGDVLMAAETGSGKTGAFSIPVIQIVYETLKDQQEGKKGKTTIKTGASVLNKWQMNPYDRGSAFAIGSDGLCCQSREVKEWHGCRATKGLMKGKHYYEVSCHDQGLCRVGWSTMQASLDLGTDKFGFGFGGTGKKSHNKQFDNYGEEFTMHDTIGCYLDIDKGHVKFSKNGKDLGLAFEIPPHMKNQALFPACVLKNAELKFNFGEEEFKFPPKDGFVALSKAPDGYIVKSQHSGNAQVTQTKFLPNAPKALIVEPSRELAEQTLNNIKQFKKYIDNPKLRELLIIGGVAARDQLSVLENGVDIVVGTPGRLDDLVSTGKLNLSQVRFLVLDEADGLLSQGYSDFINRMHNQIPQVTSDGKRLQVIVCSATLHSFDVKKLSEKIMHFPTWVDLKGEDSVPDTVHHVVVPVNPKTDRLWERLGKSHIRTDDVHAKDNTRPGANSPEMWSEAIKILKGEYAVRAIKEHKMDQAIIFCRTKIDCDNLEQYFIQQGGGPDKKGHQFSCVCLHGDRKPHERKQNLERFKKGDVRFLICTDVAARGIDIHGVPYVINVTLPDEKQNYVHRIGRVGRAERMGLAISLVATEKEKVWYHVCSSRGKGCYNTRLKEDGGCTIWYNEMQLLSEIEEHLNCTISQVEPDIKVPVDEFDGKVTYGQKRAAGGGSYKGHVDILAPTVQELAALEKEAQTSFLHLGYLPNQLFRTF
Briefly: Binding affinity to DDX1 in human A549 cells at 0.15 mM after 4 hrs by HPLC-MS based pull down assay relative to control. Type of experiment: cell-based. The method, boiled down: as §1

Experiment [4] has as its target T3, Nucleolar RNA helicase 2 (Homo sapiens) (UniProt Q9NR30).
T3 sequence (whole entry): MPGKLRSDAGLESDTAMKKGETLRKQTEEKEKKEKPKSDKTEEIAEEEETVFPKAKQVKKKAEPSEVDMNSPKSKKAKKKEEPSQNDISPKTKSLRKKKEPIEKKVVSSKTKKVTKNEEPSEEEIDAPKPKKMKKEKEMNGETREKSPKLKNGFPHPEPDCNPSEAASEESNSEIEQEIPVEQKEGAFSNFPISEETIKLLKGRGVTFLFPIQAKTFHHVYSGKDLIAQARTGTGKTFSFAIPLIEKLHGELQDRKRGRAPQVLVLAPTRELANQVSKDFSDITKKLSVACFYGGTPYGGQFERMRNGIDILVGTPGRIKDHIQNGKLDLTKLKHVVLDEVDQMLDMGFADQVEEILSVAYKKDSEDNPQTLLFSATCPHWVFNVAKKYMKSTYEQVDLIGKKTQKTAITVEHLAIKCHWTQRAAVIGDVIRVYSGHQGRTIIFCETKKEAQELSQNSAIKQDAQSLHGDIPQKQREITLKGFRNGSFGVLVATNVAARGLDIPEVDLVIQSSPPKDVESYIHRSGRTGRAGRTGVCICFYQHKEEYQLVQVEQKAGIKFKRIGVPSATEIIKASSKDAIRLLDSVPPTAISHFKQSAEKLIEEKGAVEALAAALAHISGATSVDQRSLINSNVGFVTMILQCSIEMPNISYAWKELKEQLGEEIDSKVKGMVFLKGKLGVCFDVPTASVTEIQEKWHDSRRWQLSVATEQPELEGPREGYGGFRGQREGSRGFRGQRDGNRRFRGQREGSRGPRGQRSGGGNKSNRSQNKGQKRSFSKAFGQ
Briefly: Binding affinity to nucleolar RNA helicase 2 in human A549 cells at 0.15 mM after 4 hrs by HPLC-MS based pull down assay relative to control. The class given is cell-based. The method, boiled down: as §1

Experiment [5] has as its target Ubiquitin carboxyl-terminal hydrolase 10 (Homo sapiens) (UniProt Q14694). As to the kind of experiment: Binding affinity to ubiquitin carboxyl-terminal hydrolase 10 isoform-2 in human A549 cells at 0.15 mM after 4 hrs by HPLC-MS based pull down assay relative to control. Type of experiment: cell-based. The essentials:
as §1

Experiment [6] concerns the target Serine/arginine-rich splicing factor 1 (Homo sapiens) (UniProt Q07955). Briefly: Binding affinity to serine/arginine-rich-splicing factor 1 in human A549 cells at 0.15 mM after 4 hrs by HPLC-MS based pull down assay relative to control. Type of experiment: cell-based. The essentials: as §1
Experiment [7] deals with T1, RNA-binding protein EWS (Homo sapiens). Briefly: Binding affinity to RNA-binding protein EWS in human A549 cells at 0.15 mM after 4 hrs by HPLC-MS based pull down assay relative to control. The class given is cell-based. The essentials: as §1
For another experiment, the system named is A549. Briefly: Binding affinity to tubulin alpha in human A549 cells immunoblot based based pull down assay. Type of experiment: cell-based. The method, boiled down: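 A549 lysate in NETN buffer incubated with biotin, biotinylated probe or control probe at 4 °C, then streptavidin Dynabeads 1 h at 4 °C. Beads washed six times, bound proteins run on SDS-PAGE and immunoblotted for α-tubulin.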
A general note: In western blotting, separated proteins are transferred to a membrane and probed.

For the next experiment, the species on record is Sus scrofa. Briefly: Inhibition of taxol binding to porcine tubulin preincubated with tubulin followed by taxol treatment measured after 2 hrs by immunoblot analysis.

Activity calls are given as the source filed them. The rule behind the calls is not given here.

Sequence of Serine/arginine-rich splicing factor 1 (Homo sapiens) (Q07955 whole entry): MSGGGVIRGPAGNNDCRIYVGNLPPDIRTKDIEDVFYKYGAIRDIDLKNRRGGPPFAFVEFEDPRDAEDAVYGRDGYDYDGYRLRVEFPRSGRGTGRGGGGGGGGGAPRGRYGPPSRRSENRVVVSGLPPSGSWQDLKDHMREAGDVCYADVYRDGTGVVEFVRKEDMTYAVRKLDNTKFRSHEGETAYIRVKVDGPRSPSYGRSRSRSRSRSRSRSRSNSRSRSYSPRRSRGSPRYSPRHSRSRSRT
Sequence of Tubulin beta-3 chain (Homo sapiens) (Q13509 whole entry): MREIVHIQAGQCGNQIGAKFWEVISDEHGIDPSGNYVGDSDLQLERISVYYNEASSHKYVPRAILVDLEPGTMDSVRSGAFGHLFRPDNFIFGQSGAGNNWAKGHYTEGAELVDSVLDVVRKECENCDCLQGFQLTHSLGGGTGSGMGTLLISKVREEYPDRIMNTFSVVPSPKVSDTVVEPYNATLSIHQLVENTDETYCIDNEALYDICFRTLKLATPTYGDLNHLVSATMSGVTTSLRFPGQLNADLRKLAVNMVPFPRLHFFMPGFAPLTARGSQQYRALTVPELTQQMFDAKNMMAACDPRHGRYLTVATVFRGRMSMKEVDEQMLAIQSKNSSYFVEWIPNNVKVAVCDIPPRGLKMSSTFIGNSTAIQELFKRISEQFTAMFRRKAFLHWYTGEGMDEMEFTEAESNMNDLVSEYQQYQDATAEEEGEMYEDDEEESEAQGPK
Sequence of Ubiquitin carboxyl-terminal hydrolase 10 (Homo sapiens) (Q14694 whole entry, canonical isoform): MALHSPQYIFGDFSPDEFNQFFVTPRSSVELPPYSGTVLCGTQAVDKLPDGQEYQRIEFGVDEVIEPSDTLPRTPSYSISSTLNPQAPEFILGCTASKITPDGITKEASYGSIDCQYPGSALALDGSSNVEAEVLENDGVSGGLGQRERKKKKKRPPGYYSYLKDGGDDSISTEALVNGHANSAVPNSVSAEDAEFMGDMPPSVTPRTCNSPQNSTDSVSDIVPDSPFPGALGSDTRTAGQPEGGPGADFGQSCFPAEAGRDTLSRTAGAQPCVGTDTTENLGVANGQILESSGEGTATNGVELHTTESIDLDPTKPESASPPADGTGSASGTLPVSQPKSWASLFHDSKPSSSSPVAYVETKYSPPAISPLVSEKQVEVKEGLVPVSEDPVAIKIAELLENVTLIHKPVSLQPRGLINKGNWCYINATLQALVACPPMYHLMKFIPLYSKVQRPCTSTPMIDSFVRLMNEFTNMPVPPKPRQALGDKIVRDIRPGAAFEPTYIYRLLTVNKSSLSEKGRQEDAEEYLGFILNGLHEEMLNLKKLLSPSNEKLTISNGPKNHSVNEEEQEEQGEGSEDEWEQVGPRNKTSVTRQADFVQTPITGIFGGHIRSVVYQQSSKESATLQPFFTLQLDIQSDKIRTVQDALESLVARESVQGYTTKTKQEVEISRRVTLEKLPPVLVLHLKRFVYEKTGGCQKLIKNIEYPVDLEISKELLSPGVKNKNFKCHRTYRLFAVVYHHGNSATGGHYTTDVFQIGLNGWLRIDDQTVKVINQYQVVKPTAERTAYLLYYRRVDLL

For `Cc1cc2c(=O)[nH]c(CSC(=S)N(CCCNC(=O)CCCC[C@@H]3SC[C@@H]4NC(=O)N[C@@H]43)Cc3ccc(C#N)cc3)nc2s1`, the Activity in experiment [1] was found to be 40.5%; in experiment [2], 16.7%; in experiment [3], 38.8%; in experiment [4], 35.1%; in [5], 42.8%; in [6] it was 52.2%. For the same compound, the Activity in experiment [7] amounted to 55.8%. Further, the result in the experiment on A549 was Active. Besides, in the experiment listed under Sus scrofa, the inhibition result was “inactive”.

The record behind these values is ChEMBL document CHEMBL4152279, “Synthesis, cytotoxic evaluation and target identification of thieno[2,3-d]pyrimidine derivatives with a dithiocarbamate side chain at C2 position” (Eur J Med Chem, 2018).
